ChEMBL document CHEMBL1123413, “Synthesis and biological evaluation of 1-(1,2-benzisothiazol-3-yl)- and (1,2-benzisoxazol-3-yl)piperazine derivatives as potential antipsychotic agents” (J Med Chem, 1986)

Tests used:
D(2) dopamine receptor = D(2) dopamine receptor (Rattus norvegicus, UniProt P61169); experiment: In vitro affinity for rat striatal Dopamine receptor D2 labeled with [3H]spiperone
Rattus norvegicus [1] = species: Rattus norvegicus; experiment: Inhibition of conditioned avoidance response (CAR); format: functional
How it was run: (§1)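 Rats trained to avoid an electric shock, test compound given orally, and block of the conditioned avoidance response scored. ED50 (mg/kg, po) with fiducial limits by the method of Berkson.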

[2] = molecular target: T1, Adrenergic receptor alpha-1 (Rattus norvegicus, UniProt P15823+P23944+P43140)
T1 sequence (P15823 whole entry): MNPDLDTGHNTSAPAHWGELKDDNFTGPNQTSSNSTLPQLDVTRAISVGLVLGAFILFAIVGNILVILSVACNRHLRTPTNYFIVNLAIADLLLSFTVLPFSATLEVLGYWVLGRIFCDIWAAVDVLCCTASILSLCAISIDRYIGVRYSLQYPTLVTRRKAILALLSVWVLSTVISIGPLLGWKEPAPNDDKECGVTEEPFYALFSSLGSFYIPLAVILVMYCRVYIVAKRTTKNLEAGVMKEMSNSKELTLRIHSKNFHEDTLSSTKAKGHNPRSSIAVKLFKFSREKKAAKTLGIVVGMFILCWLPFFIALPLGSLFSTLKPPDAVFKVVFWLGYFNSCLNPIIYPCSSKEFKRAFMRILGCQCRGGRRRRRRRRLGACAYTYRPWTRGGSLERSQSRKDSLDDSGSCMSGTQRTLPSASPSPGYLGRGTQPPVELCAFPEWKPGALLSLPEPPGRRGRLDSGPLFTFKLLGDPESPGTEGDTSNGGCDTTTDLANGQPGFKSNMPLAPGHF
T1 sequence (P23944 whole entry): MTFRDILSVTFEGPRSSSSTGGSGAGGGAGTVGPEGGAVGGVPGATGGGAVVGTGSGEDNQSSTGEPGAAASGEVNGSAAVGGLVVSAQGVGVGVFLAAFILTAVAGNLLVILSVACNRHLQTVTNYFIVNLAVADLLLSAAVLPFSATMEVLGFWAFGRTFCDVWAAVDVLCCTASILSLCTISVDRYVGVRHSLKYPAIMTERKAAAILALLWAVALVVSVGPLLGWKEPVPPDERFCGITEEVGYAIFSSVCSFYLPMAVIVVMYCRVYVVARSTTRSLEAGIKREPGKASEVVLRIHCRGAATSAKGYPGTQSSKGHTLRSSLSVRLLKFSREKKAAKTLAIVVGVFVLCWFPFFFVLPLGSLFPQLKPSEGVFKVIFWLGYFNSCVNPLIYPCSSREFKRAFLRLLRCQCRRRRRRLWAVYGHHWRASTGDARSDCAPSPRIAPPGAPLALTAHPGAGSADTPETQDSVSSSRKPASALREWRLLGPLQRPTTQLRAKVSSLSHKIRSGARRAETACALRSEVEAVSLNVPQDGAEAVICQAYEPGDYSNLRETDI
T1 sequence (P43140 whole entry): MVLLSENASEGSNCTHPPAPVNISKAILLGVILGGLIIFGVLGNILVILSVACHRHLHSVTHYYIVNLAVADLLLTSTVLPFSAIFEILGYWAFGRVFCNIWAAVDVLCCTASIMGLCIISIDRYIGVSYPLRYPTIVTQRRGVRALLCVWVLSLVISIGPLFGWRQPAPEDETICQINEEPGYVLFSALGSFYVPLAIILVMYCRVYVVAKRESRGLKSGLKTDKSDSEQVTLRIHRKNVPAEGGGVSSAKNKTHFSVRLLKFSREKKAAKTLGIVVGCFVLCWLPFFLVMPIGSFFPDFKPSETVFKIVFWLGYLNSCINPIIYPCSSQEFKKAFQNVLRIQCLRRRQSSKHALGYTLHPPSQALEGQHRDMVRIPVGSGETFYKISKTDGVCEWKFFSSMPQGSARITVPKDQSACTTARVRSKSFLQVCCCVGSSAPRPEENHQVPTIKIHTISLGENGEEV

Rattus norvegicus [3] = species: Rattus norvegicus; experiment: Compound was tested for its ability to induce catalepsy in rats; format: functional
How it was run: (§2)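 Catalepsy was induced in rats with orally dosed compound as a predictor of extrapyramidal liability. ED50 (mg/kg, po) with fiducial limits by Berkson's method.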

Rattus norvegicus [4] = species: Rattus norvegicus; experiment: Compound was tested for the inhibition of apomorphine-induced stereotype; format: functional
How it was run: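 In rats, oral test compound was scored for block of apomorphine-induced stereotypy as an in vivo dopamine-system measure. ED50 (mg/kg, po) and fiducial limits by Berkson's method.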

Rattus norvegicus [5] = species: Rattus norvegicus; experiment: Compound was tested for its ability to induce catalepsy in rats.; format: functional; how it was run: as §2
Rattus norvegicus [6] = species: Rattus norvegicus; experiment: Compound was tested for inhibition of conditioned avoidance response (CAR ); format: functional; how it was run: as §1
Rattus norvegicus [7] = experiment: Compound was tested for inhibition of spontaneous motor activity in rat when administered perorally; format: functional; settings: po
[8] = Lethal dose after peroral administration in mouse; format: toxicity, organism-based; settings: in vivo, po
Mus musculus [9] = experiment: Compound was tested for inhibition of norepinephrine lethality in mouse when administered perorally; format: functional; settings: po
How it was run: (§3)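 Groups of 10 nonfasted male mice dosed orally with test compound (initial 100 mg/kg) or vehicle (distilled H2O or 0.5% methocel). Active compounds retested at lower doses, 10 mice/dose, for dose response. ED50 by Berkson's method.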

Mus musculus [10] = experiment: Compound was tested for inhibition of spontaneous motor activity in mouse when administered perorally; format: functional; settings: po
Mus musculus [11] = experiment: Compound was tested for inhibition of physostigmine lethality in mouse when administered perorally; format: functional; settings: po
How it was run: as §3, with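 “methocel). At 30 min, physostigmine given ip at 1.25 mg/kg, and lethality followed for up to 1 h.” for “methocel).”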

[12] = molecular target: GABA-A receptor; anion channel; experiment: (§4) Inhibition of [3H]muscimol binding to Gamma-aminobutyric acid (GABA-A) receptor; format: protein-complex assay, Rattus norvegicus
[13] = Binding affinity against histamine receptor was measured using radioligand ([3H]-pyrilamine) binding assay
Rattus norvegicus [14] = experiment: Compound was tested for inhibition of hexobarbatial potentiation in rat when administered perorally; format: functional; settings: po
How it was run: (§5)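 Nonfasted male rats given test drug orally, vehicle distilled H2O or 0.5% methocel. Hexobarbital sodium (40 mg/kg) or EtOH (10 mL of 20% solution/kg) given ip at 15, 30, 60 or 120 min postdrug, controls 15 min after vehicle. Loss of righting reflex lasting 1 min scored over about 10–15 min. Dose response at time of peak effect, 10 rats/dose. ED50 and fiducial limits by Berkson's method.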

Rattus norvegicus [15] = experiment: (§6) Compound was tested for inhibition of ethanol potentiation in rat when administered perorally; format: functional; settings: po; how it was run: as §5
Rattus norvegicus [16] = experiment: as §6; format: functional; settings: po; remark: listed apart in the source
How it was run: (§7)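 Nonfasted male rats received test drug or vehicle (distilled H2O or 0.5% methocel). EtOH (10 mL of 20% solution/kg, ip) followed at 15, 30, 60 or 120 min post-drug; the vehicle group got it at 15 min. Rats were watched about 10–15 min for loss of righting reflex lasting 1 min. Dose response at peak time used 10/dose; ED50 by Berkson.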

Mus musculus [17] = species: Mus musculus; experiment: Oral effective dose against spontaneous motor activity in mouse; format: functional
Mus musculus [18] = species: Mus musculus; experiment: Oral effective dose against norepinephrine-induced lethality in mouse; format: functional; how it was run: as §3
Mus musculus [19] = species: Mus musculus; experiment: Oral effective dose against physostigmine-induced lethality in mouse; format: functional
How it was run: as §3, with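 “methocel). At 30 min, physostigmine given ip at 1.25 mg/kg, and lethality followed for up to 1 h.” for “methocel).”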

Rattus norvegicus [20] = species: Rattus norvegicus; experiment: Oral effective dose against hexobarbatial potentiation in rat; format: functional
How it was run: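 Hexobarbital sodium (40 mg/kg, ip) was given to nonfasted male rats 15, 30, 60 or 120 min after test drug, or 15 min after vehicle (distilled H2O or 0.5% methocel). Loss of righting reflex of 1-min duration was scored over about 10–15 min. Dose response at peak-effect time used 10 rats/dose; ED50 and fiducial limits by Berkson.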

[21] = molecular target: Gamma-aminobutyric acid receptor subunit gamma-1 (Rattus norvegicus, UniProt P23574); experiment: as §4
Sequence of Gamma-aminobutyric acid receptor subunit gamma-1 (P23574 whole entry): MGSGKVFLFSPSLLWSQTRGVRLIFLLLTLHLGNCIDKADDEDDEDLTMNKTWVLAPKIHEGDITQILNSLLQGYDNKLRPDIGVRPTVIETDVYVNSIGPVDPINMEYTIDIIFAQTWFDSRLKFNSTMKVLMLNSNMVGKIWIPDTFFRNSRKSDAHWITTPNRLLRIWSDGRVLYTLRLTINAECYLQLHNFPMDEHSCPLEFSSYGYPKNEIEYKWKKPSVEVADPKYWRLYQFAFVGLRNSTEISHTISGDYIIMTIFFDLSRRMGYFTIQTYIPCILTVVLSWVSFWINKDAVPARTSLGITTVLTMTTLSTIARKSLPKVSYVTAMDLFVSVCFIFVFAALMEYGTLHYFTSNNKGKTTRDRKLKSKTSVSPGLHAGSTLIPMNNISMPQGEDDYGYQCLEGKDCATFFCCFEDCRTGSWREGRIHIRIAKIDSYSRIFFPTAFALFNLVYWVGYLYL

Rattus norvegicus [22] = species: Rattus norvegicus; experiment: Oral effective dose against spontaneous motor activity in rat; format: functional
Rattus norvegicus [23] = species: Rattus norvegicus; experiment: Oral effective dose against ethanol potentiation in rat; format: functional; how it was run: as §7

Sequence of D(2) dopamine receptor (P61169 whole entry): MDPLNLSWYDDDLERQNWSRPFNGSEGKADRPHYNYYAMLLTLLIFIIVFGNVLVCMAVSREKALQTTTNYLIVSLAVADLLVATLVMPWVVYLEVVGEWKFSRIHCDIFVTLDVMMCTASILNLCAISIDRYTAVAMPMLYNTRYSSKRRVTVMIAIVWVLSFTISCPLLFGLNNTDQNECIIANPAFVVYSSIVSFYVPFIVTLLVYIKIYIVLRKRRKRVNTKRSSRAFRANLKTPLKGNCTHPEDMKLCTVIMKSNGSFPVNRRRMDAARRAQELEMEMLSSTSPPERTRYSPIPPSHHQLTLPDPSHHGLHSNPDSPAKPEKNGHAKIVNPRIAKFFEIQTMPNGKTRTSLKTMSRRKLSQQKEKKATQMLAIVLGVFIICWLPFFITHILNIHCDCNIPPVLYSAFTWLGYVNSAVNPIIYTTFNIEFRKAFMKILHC

Row | SMILES | IC50 (D(2) dopamine receptor) [nM] | IC50 [2] [nM] | ED50 (Rattus norvegicus [1]) [mg/kg] | ED50 (Rattus norvegicus [4]) [mg/kg] | ED50 (Rattus norvegicus [5]) [mg/kg] | other results
1 | O=C1SC2(CCCC2)C(=O)N1CCCCN1CCCN(c2noc3ccccc23)CC1 | > 1000 |  | > 100 |  |  | 
2 | O=C1CSC(=O)N1CCCCN1CCN(c2noc3ccc(Cl)cc23)CC1 | 440 | 33 | > 100 |  |  | 
3 | CC1CN(CCCCN2C(=O)CC3(CCCC3)CC2=O)CCN1c1nsc2ccccc12 (stereo not given) | 64 |  | > 100 |  |  | 
4 | OC(CCCN1CCN(c2noc3ccccc23)CC1)c1ccc(F)cc1 (stereo not given) | 30 | 2 | 1 | 2.3 | 2.2 | 
5 | O=C1CSC(=O)N1CCCCN1CCN(c2noc3ccccc23)CC1 | 240 | 1 | 8.3 |  | 11.7 | 
6 | O=C(CCCN1CCN(c2noc3ccccc23)CC1)c1ccc(F)cc1 | 69 | 5 | 5.8 |  |  | ED50 (Rattus norvegicus [3]): 39.9 mg/kg
7 | CN(C)CCCN1c2ccccc2Sc2ccc(Cl)cc21 [CHLORPROMAZINE] |  |  |  | 9.6 | 4.1 | ED50 (Rattus norvegicus [7]): 17.2 mg/kg; LD50 [8]: 250 mg/kg; ED50 (Mus musculus [9]): 2.72 mg/kg; ED50 (Mus musculus [10]): 3.6 mg/kg
8 | CN1CCN(C2=Nc3cc(Cl)ccc3Nc3ccccc32)CC1 [CLOZAPINE] |  |  |  |  | > 200 | ED50 (Mus musculus [11]): 5.4 mg/kg; IC50 [12]: > 1000 nM; ED50 (Rattus norvegicus [7]): 17.5 mg/kg; LD50 [8]: 219 mg/kg; IC50 [13]: 18 nM; ED50 (Rattus norvegicus [14]): 1.69 mg/kg; ED50 (Mus musculus [9]): 3.5 mg/kg; ED50 (Rattus norvegicus [15]): 3.23 mg/kg; ED50 (Mus musculus [10]): 1.9 mg/kg
9 | O=C(CCCN1CCC(O)(c2ccc(Cl)cc2)CC1)c1ccc(F)cc1 [HALOPERIDOL] |  |  | 2.8 | 0.5 | 0.58 | ED50 (Mus musculus [11]): > 80 mg/kg; ED50 (Rattus norvegicus [7]): 0.73 mg/kg; LD50 [8]: 500 mg/kg; ED50 (Mus musculus [9]): 26 mg/kg; ED50 (Mus musculus [10]): 0.45 mg/kg; ED50 (Rattus norvegicus [16]): 0.28 mg/kg
10 | CSc1ccc2c(c1)N(CCC1CCCCN1C)c1ccccc1S2 (stereo not given) [THIORIDAZINE] |  |  |  | 280 |  | ED50 (Mus musculus [17]): 12.8 mg/kg; ED50 (Mus musculus [18]): 2.2 mg/kg; LD50 [8]: 250 mg/kg; ED50 (Mus musculus [19]): 45 mg/kg; ED50 (Rattus norvegicus [20]): 27.3 mg/kg; IC50 [21]: > 1000 nM; ED50 (Rattus norvegicus [22]): 33 mg/kg; ED50 (Rattus norvegicus [23]): 56 mg/kg

Now from value to compound, other results behind:

Row | IC50 (D(2) dopamine receptor) [nM] | IC50 [2] [nM] | SMILES | ED50 (Rattus norvegicus [1]) [mg/kg] | ED50 (Rattus norvegicus [4]) [mg/kg] | ED50 (Rattus norvegicus [5]) [mg/kg] | other results
11 | 10 | 8 | O=C(CCCN1CCN(c2nsc3ccccc23)CC1)c1ccc(F)cc1 | 7.4 |  |  | ED50 (Rattus norvegicus [3]): 16.4 mg/kg
12 | 23 | 4 | CC1(C)CC(=O)N(CCCCN2CCN(c3nsc4ccccc34)CC2)C(=O)C1 |  | 4.8 | 15.2 | ED50 (Rattus norvegicus [6]): 4.1 mg/kg
13 | 360 | 46 | O=C1CC2(CCCC2)CC(=O)N1CCCCN1CCN(c2noc3ccc(Cl)cc23)CC1 | > 100 |  |  | 
14 |  | 350 | CN1CCN(CCCN2c3ccccc3Sc3ccc(C(F)(F)F)cc32)CC1 [TRIFLUOPERAZINE] | 6.9 | 6.5 | 3 | 
